Assays:
Format in all cases: cell-based
EGFR = EGFR (Homo sapiens, UniProt P00533); assay: EGFR degradation, immunoblot of treated cells; conditions: Figure S2, cell line not given
exon 19 del EGFR = exon 19 del EGFR (Homo sapiens, UniProt P00533, DEL746-750); assay: Exon 19 deletion EGFR degradation, immunoblot in HCC827 cells; conditions: 24 hours
Method in brief: (§1)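 Cells cultured in RPMI-1640 with 10% FBS and 1% penicillin-streptomycin at 37°C, 5% CO2. They were treated for 24 hours with increasing concentrations of a gefitinib-based PROTAC. Cells were lysed in Tris pH 7.5/NP-40/deoxycholate buffer with phosphatase and protease inhibitors, then cleared at 16,000 × g. Protein was normalised by BCA, resolved by 8% SDS-PAGE, blotted to nitrocellulose, detected by ECL and quantified by densitometry.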

L858R EGFR = L858R EGFR (Homo sapiens, UniProt P00533, L858R); assay: L858R EGFR degradation, immunoblot in H3255 cells; conditions: 24 hours
Method in brief: as §1

Q: For `COc1cc2ncnc(Nc3ccc(F)c(Cl)c3)c2cc1OCCCCCOCCOCCC(=O)N[C@H](C(=O)N1C[C@H](O)C[C@H]1C(=O)NCc1ccc(-c2scnc2C)cc1)C(C)(C)C` [Compound 3], which “WT EGFR degradation” value (EGFR) is on record?
A: sparing the WT EGFR

Q: What about the “degradation of exon-19 deletion EGFR” value (exon 19 del EGFR) of the same compound?
A: enabled the degradation

Q: And the “degradation of L858R EGFR” value (L858R EGFR)?
A: enabled the degradation

Source: PMC5831399 (Cell chemical biology, 2017)
